# UPR CHOP act: activators of apoptotic CHOP UPR arm, primary screen, cell-based, CHO-CHOP luciferase reporter, luminescence, uHTS. UPR activation; percent of tunicamycin response over DMSO baseline. activation, % at 10 µM. 0.34% of 330,000 active;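 active means at 10 µM dose, activation of 40% or more, normalized to positive control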;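 further: 100% = tunicamycin at 10 µg/mL and 0% = DMSO alone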
#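 Material: CHO-CHOP cells, stable luciferase reporter of PERK-eIF2a-CHOP signalling; quantity: 500 reporter cells seeded per well; buffer or medium: F12 medium containing 10% fetal bovine serum; compound: one dose, 10 µM in 0.5% DMSO; incubation: 6 h compound treatment, 37 °C; measured by: Steady-Glo luciferase luminescence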
# 697 NFkB inh: inhibitors of PMA/ionomycin-induced NF-kB reporter, 697 cells, primary screen, B-cell NF-kB inhibitor project, cell-based, luminescence, uHTS. inhibition, % at 4 µM. 697 B-cell NF-kB luciferase reporter, 16 h. 0.33% of 330,000 active; in the data active means inhibition above about 35%
# CHOP inhibitor: inhibitors of CHOP promoter induction, primary screen, cell-based, unfolded protein response, luciferase reporter; CHO-K1 CHOP-promoter luciferase, tunicamycin-induced, 15-18 h; inhibition, % at 10 µM; 3.8% of 220,000 active; AID 2732, 2010;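 active means compounds that reduced the stress-induced luciferase reporter signal by more than about 70% of percent inhibition, limit read from the data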;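 further: 0% = tunicamycin plus vehicle and 100% = wells without tunicamycin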
# Gli-Sufu antag: Gli-Sufu pathway antagonists, primary screen, luciferase luminescence, Sufu-KO-LIGHT cells, uHTS | Sufu-KO-LIGHT fibroblasts, Gli luciferase reporter luminescence | inhibition, % at 5 µM | 0.74% of 340,000 active;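 active means inhibition above about 55%, limit read from the data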;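 further: 0% = DMSO-treated cells and 100% = wells with medium but no cells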
# Jurkat NFkB inh: inhibitors of induced NF-kB luciferase reporter, primary screen, TCR NF-kB activation inhibitor project, cell-based, luminescence, uHTS; AID 435003, 2010; inhibition, % at 4 µM; Jurkat, PMA/ionomycin-induced NF-kB luciferase reporter; 0.53% of 330,000 active; in the data active means inhibition above about 50%
# UPR XBP1 act: activators of adaptive XBP1 UPR arm, primary screen, cell-based, CHO-XBP1 luciferase reporter, luminescence, uHTS; 0.33% of 330,000 active; activation, % at 20 µM; IRE1-XBP1 UPR activation; percent of tunicamycin response, DMSO as zero;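 active means versus positive control, 20 µM dose yields 30% or more activation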;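 further: 100% = tunicamycin at 10 µg/mL and 0% = DMSO only wells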
#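 Material: CHO-XBP1 cells stably carrying IRE1-XBP1-driven luciferase reporter | Medium: F12 with 10% serum | Compound dosing: 20 µM single concentration, DMSO 1% | Incubation: Overnight seeding at 37 °C, 6 h compound treatment at 37 °C | Detection: Steady-Glo luminescence read | Read-out basis: % activation of reporter signal versus tunicamycin and DMSO controls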
# CHOP inh conf: retest of CHOP induction inhibitors, confirmation, cell-based | inhibition, % at 10 µM | CHO-CHOP promoter luciferase reporter, tunicamycin-induced, luminescence | AID 504437, 2011 | 45% of 2,100 active | shares compounds with CHOP inhibitor;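 active means mean of three repeat readings of reporter signal inhibition above a set limit, cut at about 70% in these data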;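 further: 0% = tunicamycin plus vehicle and 100% = wells lacking tunicamycin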
# Numbers without * were called inactive; . = no result shown. In the library only some 3.9% were active in any assay of this set; here they are far more common.
SMILES,UPR CHOP act,697 NFkB inh,CHOP inhibitor,Gli-Sufu antag,Jurkat NFkB inh,UPR XBP1 act,CHOP inh conf
Cc1ccc(C)c(OCc2ccc(C(=O)N3N=C(C(F)F)CC3(O)C(F)F)o2)c1 (configuration not stated),-1,6,108*,-6,5,-6,120*
O=C(Nc1ccncc1)Nc1ccc(F)cc1F,0,14,28,14,-5,-2,.
C/C=C(\C)CN1CCC(Oc2cc(C(=O)NC3CC3)ccc2OC)CC1,1,-11,.,18,1,-5,.
CC1(c2nnc(-c3cccc(Cl)c3)o2)CC(c2ccc(OC(F)(F)F)cc2)=NO1 (configuration not stated),1,16,.,-9,17,0,.
Cc1nc(N2CCN(c3ccccc3)CC2)[nH]c(=O)c1Cc1cccc2ccccc12,6,0,97*,.,2,17,-4
COc1ccc(-c2[nH]ncc2/C=C(/C#N)C(=O)NC2CCCCCC2)cc1,1,-26,99*,6,17,3,82*
CC(/C=C1\SC(=O)N(CC(=O)Nc2ccc(O)cc2)C1=O)=C\c1ccccc1,0,15,96*,-8,-1,3,-43
O=C(Nc1ccc(F)cc1)N1CCn2c(nc3ccccc32)C1,1,8,98*,1,8,3,-3
CC(C)(C)OC(=O)CNC(=O)c1[nH]cnc1C(=O)Nc1ccc(Cl)cc1,-1,-22,100*,-1,-2,-1,77*
CCOC(=O)C(C)Oc1cccc2c(=O)n(CC(=O)Nc3ccc(OCC)cc3)ccc12 (configuration not stated),-2,1,106*,-4,8,-2,61
CCOc1ccc(C(=O)NCC(=O)NCCCSc2ccccc2)cc1OCC,1,-2,.,-5,3,0,.
Cc1nc(NC(=O)CSc2nc3cccnc3n2Cc2ccccc2)sc1C,0,-40,104*,7,-24,8,91*
O=C1/C(=C/c2ccncc2)SC(=S)N1C1CCS(=O)(=O)C1 (configuration not stated),8,21,104*,17,13,-5,103*
Cn1c(CCNC(=O)c2ccc(Cl)c(Cl)c2)nnc1SCc1ccc(Cl)c(Cl)c1,-2,10,100*,-3,1,-1,52
Cc1ccc(CNC(=O)C2CCC(CNc3nc(=S)[nH]c4ccccc34)CC2)cc1 (configuration not stated),-2,-2,98*,-6,7,0,40
Oc1ccc(Br)cc1-c1cc(-c2ccc(Cl)cc2)n[nH]1,2,-58,104*,-1,-32,6,16
COc1cc(N=c2ssnc2Cl)c(OC)cc1Cl,3,5,-26,5,-5,-1,.
Cc1ccc(S(=O)(=O)NCC(C)n2cncn2)cc1C (configuration not stated),0,24,.,26,17,-2,.
Cc1cccc(C(=O)OCC(=O)NCCNC(=O)COC(=O)c2cccc(C)c2C)c1C,0,18,.,-15,6,1,.
CN(Cc1ccccc1Cl)C(=O)CCNC(=O)c1ccco1,0,-31,.,-5,-3,1,.
CCOc1ccc(OCc2ccc(C(=O)N3N=C(C(F)F)CC3(O)C(F)F)o2)cc1 (configuration not stated),1,-7,99*,-16,-11,-4,-11
CCOC(=O)c1sc(NC(=O)c2ccncc2)c(C#N)c1C,-2,13,19,24,-6,0,.
CC(=O)OCCCNc1cc(Sc2nc3ccccc3s2)c2nonc2c1[N+](=O)[O-],-10,8,109*,6,13,-6,13
N#CC(c1ccccc1O)N1N=C(c2ccccc2)CC1c1ccccc1 (configuration not stated),13,-191,97*,0,-54,13,26

# High-throughput results as filed in PubChem BioAssay.
